Assay results collected from several papers.
CDK4 with cyclin D3: Cyclin-dependent kinase 4, with cyclin D3 (CDK4, Homo sapiens, UniProt P11802)
CDK4 with cyclin D1: Cyclin-dependent kinase 4, with cyclin D1 (CDK4, Homo sapiens, UniProt P11802)
CDK4: Cyclin-dependent kinase 4 (CDK4, Homo sapiens, UniProt P11802)

Nc1ncc2c(n1)-c1c([nH]c3ccc(C#CC4CC4)cc13)CCCC2  remaining binding (CDK4 with cyclin D3; binding, competition with immobilised ligand; 1 µM): 93%
COc1cnc(Nc2cccc(S(N)(=O)=O)c2)nc1N1CCN(c2ccccc2)C(=O)C1  remaining binding (CDK4 with cyclin D1; binding, competition with immobilised ligand; 1 µM): 100%
CN(c1nccc(-c2cnn3ncccc23)n1)C1CC1  remaining binding (CDK4; binding; 1 µM): 100%
O=C(c1ccc(Nc2ncc(Cl)c(-c3ccc(Cl)s3)n2)cc1)N1CCC(N2CCCC2)CC1  remaining binding (CDK4; binding, competition with immobilised ligand; 1 µM): 1.3%
O=C(Nc1c[nH]nc1C(=O)NC1CCNCC1)c1cc(F)cc(F)c1  remaining binding (CDK4 with cyclin D3; binding, competition with immobilised ligand; 1 µM): 98%
O=C(c1ccc(Nc2nccc(-c3cc4ccccc4s3)n2)cc1)N1CCC(N2CCCC2)CC1  remaining binding (CDK4 with cyclin D1; binding, competition with immobilised ligand; 1 µM): 25%
FC(F)(F)c1ccc2c(c1)nc(-c1cccnc1)n2C1CC1  remaining binding (CDK4 with cyclin D1; cell-free assay, competition with immobilised ligand; 1 µM): 100%
C[C@@H](c1ccc(-n2cnc3c(N)ncnc32)cc1)N1CCc2nn(C)c(Cc3ccccc3)c2C1=O  remaining binding (CDK4 with cyclin D1; binding, competition with immobilised ligand; 0.1 µM): 73%
CNC(=O)[C@@H]1CC[C@@H](n2c(-c3ccc4cnccc4c3)nc3ccc(C(=O)NCc4cccc(C(N)=O)c4)cc32)C1  remaining binding (CDK4; binding, competition with immobilised ligand; 1 µM): 100%
C[C@H](c1ccc(F)cc1)N(Cc1cccc(C(=O)O)c1)C(=O)c1cnc2ccccc2c1  remaining binding (CDK4 with cyclin D1; cell-free assay, competition with immobilised ligand; 1 µM): 100%
O=C(NCCCN1CCOCC1)c1ccc(Nc2nccc(-c3cc4ccccc4s3)n2)cc1  remaining binding (CDK4; binding, competition with immobilised ligand; 1 µM): 55%
CCN1CCN(Cc2ccc(C(=O)Nc3ccc(C)c(Oc4ccc5c(c4)CC(=O)N5)c3)cc2C(F)(F)F)CC1  remaining binding (CDK4 with cyclin D1; binding, competition with immobilised ligand; 1 µM): 79%
COc1cnc(Nc2cccc(S(N)(=O)=O)c2)nc1N1CCN(c2ccccc2)CC1  remaining binding (CDK4 with cyclin D3; binding, competition with immobilised ligand; 1 µM): 93%
N[C@@H]1CCN(c2nccc(-c3cnn4ncccc34)n2)C1  remaining binding (CDK4 with cyclin D3; binding; 1 µM): 100%
O=C(NCCCN1CCOCC1)c1ccc(Nc2ncc(Cl)c(-c3ccc(Cl)s3)n2)cc1  remaining binding (CDK4 with cyclin D3; binding, competition with immobilised ligand; 1 µM): 8.4%
CC1CCCN1c1nccc(-c2cnn3ncccc23)n1 (stereo not shown)  remaining binding (CDK4 with cyclin D3; binding; 1 µM): 100%
O=C(NCC1CCOCC1)c1n[nH]cc1NC(=O)c1c(F)cccc1F  remaining binding (CDK4 with cyclin D3; binding, competition with immobilised ligand; 1 µM): 20%
C[C@@H]1CCN(c2nccc(-c3cnn4ncccc34)n2)C1  remaining binding (CDK4; binding; 1 µM): 79%
Cc1c[nH]c2nccc(Oc3c(F)cc(Nc4cc(Cl)nc(N)n4)cc3F)c12  remaining binding (CDK4; cell-free assay, competition with immobilised ligand; 0.1 µM): 67%
O=C(c1ccc(Nc2ncc(Cl)c(-c3cc4ccccc4s3)n2)cc1)N1CCC(N2CCCC2)CC1  remaining binding (CDK4 with cyclin D3; binding, competition with immobilised ligand; 1 µM): 0.8%
CN(C)CC#Cc1ccc(OCCCc2sc(N3CCc4cccc(C(=O)Nc5nc6ccccc6s5)c4C3)nc2C(=O)O)c(F)c1  remaining binding (CDK4 with cyclin D3; cell-free assay, competition with immobilised ligand; 1 µM): 100%
c1cncc(-c2cccc(Nc3nccc(NC4CCCCC4)n3)c2)c1  remaining binding (CDK4 with cyclin D1; binding, competition with immobilised ligand; 10 µM): 100%
C=CC(=O)N1CCC(C(=O)NCC(=O)N2CCN(c3nc(-c4cnc(N)nc4C(F)F)nc(N4CCOCC4)n3)CC2)CC1  remaining binding (CDK4 with cyclin D1; binding, competition with immobilised ligand; 1 µM): 83%
CN(CCCC(F)(F)F)c1nccc(-c2cnn3ncccc23)n1  remaining binding (CDK4 with cyclin D1; binding; 1 µM): 61%
FC(F)(F)Oc1cccc(-c2cnc3ccc(-c4ccncc4)nn23)c1  remaining binding (CDK4 with cyclin D3; cell-free assay, competition with immobilised ligand; 5 µM): 57%
c1cnn2ncc(-c3ccnc(N4CCC45COC5)n3)c2c1  remaining binding (CDK4 with cyclin D3; binding; 1 µM): 68%
CNCc1ccccc1-c1csc([C@H](C)Nc2nc(C)nc3cc(OC)c(OC)cc23)c1  remaining binding (CDK4 with cyclin D3; cell-free assay, competition with immobilised ligand; 1 µM): 96%
COc1ccnn2ncc(-c3ccnc(N(C)C)n3)c12  remaining binding (CDK4 with cyclin D1; binding; 1 µM): 97%
COc1cc(-c2cn(C3CCc4ccccc4N(CC(F)(F)F)C3=O)nn2)ccc1-n1ccc(C)n1 (stereo not shown)  remaining binding (CDK4; cell-free assay, competition with immobilised ligand; 1 µM): 53%
COc1ncc2cc3ccccc3nc2c1C#N  remaining binding (CDK4 with cyclin D1; cell-free assay, competition with immobilised ligand; 5 µM): 82%
Cc1nccc(COC(=O)N2C[C@@H]3[C@@H](CNC(=O)c4ccc5[nH]nnc5c4)[C@@H]3C2)n1  remaining binding (CDK4 with cyclin D3; cell-free assay, competition with immobilised ligand; 1 µM): 78%
Cc1cnc(Nc2ccc(C(=O)N3CCC(N4CCCC4)CC3)cc2)nc1-c1cc2ccccc2s1  remaining binding (CDK4 with cyclin D1; binding, competition with immobilised ligand; 1 µM): 1.7%
O=C(O)c1cc(-c2ccc(C3CCNCC3)cc2)c2ccc(-c3ccc(C(F)(F)F)cc3)cc2c1  remaining binding (CDK4 with cyclin D3; cell-free assay, competition with immobilised ligand; 1 µM): 100%
CN(C)c1nccc(-c2cnc3ncccn23)n1  remaining binding (CDK4 with cyclin D3; binding; 1 µM): 48%
